The record followed here is ChEMBL document CHEMBL1144782, “Isoindolo[2,1-a]quinoxaline derivatives, novel potent antitumor agents with dual inhibition of tubulin polymerization and topoisomerase I” (2008).

One assay concerns NCI-H460. Put plainly: Cell viability against human NCI-H460 cells at 10 uM. The assay is classed as functional.
The subject of another assay is MCF7. As to the kind of experiment: Cell viability against human MCF7 cells at 10 uM. The assay is classed as functional.
The next assay deals with SF-268. As to the kind of experiment: Cell viability against human SF268 cells at 10 uM. The assay is classed as functional.
In a further assay the test system is A549. Put plainly: Disruption of tubulin network in human A549 cells assessed as disaggregation of microtubules at 1 uM […]. Type of assay: functional, cell-based.
The next assay concerns the target Tubulin (Sus scrofa) (UniProt P02554+P02550). Put plainly: Inhibition of pig brain tubulin polymerization at 3 uM.
The test system of another assay is Jurkat. As to the kind of experiment: Cell cycle arrest in human Jurkat cells at mitosis at 0.5 uM after 24 hrs. Type of assay: functional. Put shortly: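 Exponentially growing Jurkat cells were exposed for 24 h, then pelleted at 400g for 5 min. Hypotonic KCl (75 mM, 4 °C) was applied for 20 min, followed by methanol–acetic acid (3:1) fixation and Giemsa staining. 400 cells per treatment were scored microscopically; mitotic index is the fraction with mitotic figures. Three independent experiments, mean ± SEM.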

The structures appear in SMILES notation. Calls of active or inactive are those of the source. The rule behind the calls is not given here.

Chain of Tubulin (Sus scrofa) (P02550 whole entry, looked up): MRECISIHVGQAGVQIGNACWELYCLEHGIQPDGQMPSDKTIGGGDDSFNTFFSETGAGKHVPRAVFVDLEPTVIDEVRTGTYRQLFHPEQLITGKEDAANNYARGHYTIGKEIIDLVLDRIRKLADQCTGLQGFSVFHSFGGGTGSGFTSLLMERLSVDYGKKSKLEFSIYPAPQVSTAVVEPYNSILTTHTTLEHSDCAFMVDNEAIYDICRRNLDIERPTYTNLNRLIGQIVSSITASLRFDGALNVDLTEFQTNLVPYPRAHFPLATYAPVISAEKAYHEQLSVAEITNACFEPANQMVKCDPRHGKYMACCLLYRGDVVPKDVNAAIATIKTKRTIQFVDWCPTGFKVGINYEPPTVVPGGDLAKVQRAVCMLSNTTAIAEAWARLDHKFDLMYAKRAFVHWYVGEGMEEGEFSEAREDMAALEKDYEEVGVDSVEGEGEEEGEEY
Chain of Tubulin (Sus scrofa) (P02554 whole entry, looked up): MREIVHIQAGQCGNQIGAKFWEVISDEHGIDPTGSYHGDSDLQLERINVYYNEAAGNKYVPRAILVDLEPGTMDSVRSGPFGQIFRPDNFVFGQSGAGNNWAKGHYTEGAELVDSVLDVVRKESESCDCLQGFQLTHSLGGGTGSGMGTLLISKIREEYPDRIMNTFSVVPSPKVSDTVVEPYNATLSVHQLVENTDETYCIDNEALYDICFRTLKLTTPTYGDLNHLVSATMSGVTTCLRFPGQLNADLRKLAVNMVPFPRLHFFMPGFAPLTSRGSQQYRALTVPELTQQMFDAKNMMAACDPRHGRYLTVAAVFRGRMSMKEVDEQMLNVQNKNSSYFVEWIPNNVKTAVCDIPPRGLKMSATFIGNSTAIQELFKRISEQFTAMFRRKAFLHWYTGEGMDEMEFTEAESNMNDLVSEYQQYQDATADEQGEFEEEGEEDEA

Turning to `N#Cc1c2ccccc2c2cnc3ccccc3n12`, the Activity in the assay with NCI-H460 was determined as 91%; in the assay with MCF7, 107%; in the assay on SF-268 it was 94%.
For the compound `CC[C@]1(O)C[C@@H]2CN(CCc3c([nH]c4ccccc34)[C@@](C(=O)OC)(c3cc4c(cc3OC)N(C)[C@H]3[C@@](O)(C(=O)OC)[C@H](OC(C)=O)[C@]5(CC)C=CCN6CC[C@]43[C@@H]65)C2)C1`, in the assay with A549, the outcome was Active.
With `N#Cc1c2ccccc2c2cnc3cc(Cl)c(Cl)cc3n12`, the Activity in the assay on NCI-H460 is reported as 104%; in the assay with MCF7, 108%; in the assay with SF-268 it was 104%.
Regarding `Cc1cc2ncc3c4ccccc4c(C#N)n3c2cc1C`, the values for the Activity in the assay on NCI-H460, with MCF7 and with SF-268 were 78%, 97% and 83%, respectively.
Consider `CC(=O)O[C@H]1C(=O)[C@@]2(C)[C@H]([C@H](OC(=O)c3ccccc3)[C@]3(O)C[C@H](OC(=O)[C@H](O)[C@@H](NC(=O)c4ccccc4)c4ccccc4)C(C)=C1C3(C)C)[C@]1(OC(C)=O)CO[C@@H]1C[C@@H]2O`, for which the result at Tubulin (Sus scrofa) was Active.
`COc1cc2c(c(OC)c1OC)-c1ccc(OC)c(=O)cc1[C@@H](NC(C)=O)CC2` [COLCHICINE] returned an Activity in the assay on Jurkat of 50%.
